Measured values as given in ChEMBL document CHEMBL1125890, “Synthesis, calcium-channel-blocking activity, and antihypertensive activity of 4-(diarylmethyl)-1-[3-(aryloxy)propyl]piperidines and structurally related compounds” (J Med Chem, 1991).

Legend:
[1] = test system: Rattus norvegicus; assay: Antihypertensive activity expressed as change in mean arterial blood pressure (MABP) in spontaneously hypertensive rats (SHR), at 3-6h after 30 mg/kg oral administration; type: functional, Artery
Procedure, shortened: (§1)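 Adult male SHR, catheter implanted in carotid artery or abdominal aorta under anesthesia at least 24 h before dosing. Baseline pressure recorded 1-1.5 h. Compound given orally at 30 mg/kg as solution or suspension in 0.5% Tween 80/distilled H2O (v/v) or other vehicle. MABP read at 0.5, 1, 1.5, 2, 3, 4, 5 and 6 h. Average percent change from predose calculated per period. Paired one-tailed t test, p < 0.05. n = 3-6 rats unless noted.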

[2] = test system: Rattus norvegicus; assay: Antihypertensive activity expressed as change in mean arterial blood pressure (MABP) in spontaneously hypertensive rats (SHR),at 0.5-2h after 30 mg/kg oral administration; type: functional, Artery; procedure, shortened: as §1
[3] = species: Oryctolagus cuniculus; assay: Calcium channel-blocking activity by determined by ability to antagonize calcium-induced contractions of isolated rabbit aortic strips; type: functional; details: Aorta, read-out: pA2 (converted)
Procedure, shortened: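 Rabbit aortic strips were bathed in turn in CaCl2-containing buffer, CaCl2-free buffer, then depolarizing (KCl) CaCl2-free buffer. Cumulative CaCl2 addition induced contractions, recorded with force-displacement transducers. Responses were compared without and with 1–100 nM test compound. pA2 was calculated by the Van Rossum method from at least three tissues.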

SMILES | Change [1] [%] | Change [2] [%] | Kb [3] [nM]
Cc1cccc(C)c1NC(=O)CN1CCN(CCCC(c2ccc(F)cc2)c2ccc(F)cc2)CC1 [LIDOFLAZINE] | -9 | -9 | 31.6
COC(=O)C1=C(C)NC(C)=C(C(=O)OC)C1c1ccccc1[N+](=O)[O-] [NIFEDIPINE] | -35 | -30 | 0.158
COc1ccc(CCN(C)CCCC(C#N)(c2ccc(OC)c(OC)c2)C(C)C)cc1OC (centres undefined) [VERAPAMIL] | -22 | -19 | 10
